We go through two compounds from publication PMC7115590 (European Journal of Medicinal Chemistry, 2012).

For one series, the system named is Kunming mice. The experiment in a line: Acute toxicity in mice, single oral dose, 14 days observation. Format: in vivo. The conditions noted are these: for No. of dead, 1–7 day / No. of dead, 8–14 day / Total death / mortality: 10 mice; for Body weight, 0 day: group average. In outline: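 Male and female Kunming mice (21 ± 2 g) were randomised into 4 groups of 10 (5 male + 5 female). Each group received one oral dose of test compound at 0, 50, 250 or 1250 mg/kg; the 0 group got the same volume of physiological saline. Mice had free food and water at 25 ± 1 °C on a 12-h light/dark cycle. Survival and body weight were recorded up to 14 days.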

The next series relates to HBV DNA replication. The experiment in a line: Inhibition of HBV DNA replication in HepG 2.2.15 cells. The settings on record: Hepatitis B virus, HepG2.2.15, read-out: DNA replication IC50. In kind it is cell-based.
The nature of another series: Cytotoxicity. The settings on record: human, HepG 2.2.15 cells. In kind it is cell-based.
Series [1] concerns HBsAg (hepatitis B surface antigen) secretion. Put plainly: Inhibition of HBsAg secretion in HepG 2.2.15 cells. In kind it is cell-based. The conditions noted are these: Hepatitis B virus, HepG2.2.15, read-out: HBsAg IC50.

Turning to `COc1cc(/C=C/C(=O)O[C@H]2CC[C@@]3(C)C(=CC[C@]4(O)[C@@H]3C[C@@H](OC(=O)/C=C(\C)C(C)C)[C@@]3(C)[C@]4(O)CC[C@@]3(O)C(C)=O)C2)cc(OC)c1OC` [Compound 18, 3-O-(3,4,5-Trimethoxy)cinnamoyl caudatin], in the series with Kunming mice (50 mg/kg oral), the “No. of dead, 1–7 day” value is listed as 0; the “No. of dead, 8–14 day” value amounted to 0; the Total death is listed as 0/0; the mortality was 0/0. Moreover, the “Body weight, 0 day” value in the series with Kunming mice (50 mg/kg oral) was determined as 22.4 g. Moreover, in the series on Kunming mice (250 mg/kg oral), the “No. of dead, 1–7 day” value worked out at 0; the “No. of dead, 8–14 day” value was determined as 0; the Total death is 0/0; the mortality was 0/0. For the same compound, in the series on Kunming mice (250 mg/kg oral), the “Body weight, 0 day” value is listed as 22.3 g. In addition, in the series on Kunming mice (1250 mg/kg oral), the “No. of dead, 1–7 day” value stood at 0; the “No. of dead, 8–14 day” value is 0; the Total death is 0/0; the mortality is 0/0. Besides, the “Body weight, 0 day” value with Kunming mice (1250 mg/kg oral) was determined as 22.6 g. Besides, in the series with Kunming mice (single oral dose at 50, 250 and 1250 mg/kg, Kunming mice of both genders), the “survival and abnormality of mice up to 14 days post administration” value was “no dies and abnormality were observed”.

For `CC(=O)[C@]1(O)CC[C@@]2(O)[C@]1(C)[C@H](OC(=O)/C=C(\C)C(C)C)C[C@@H]1[C@@]3(C)CC[C@H](O)CC3=CC[C@]12O` [Compound 1, caudatin], the half-inhibitory concentration (IC50) was 40.6 µM in the series with HBV DNA replication and 143 µM in series [1]. The half-maximal cytotoxic concentration (CC50) in “Cytotoxicity” amounted to 245 µM.
